Key:
[1] = Pilot pharmacokinetic and tissue distribution study in mice after oral EAI045; type: in vivo, mouse (FVB/NRj wild-type, female)
Procedure, shortened: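 Five female FVB/NRj mice, 10–15 weeks old, fasted 3 h, then given one 20 mg/kg oral gavage dose. Vehicle: DMSO stock at 4 mg/ml, diluted with polysorbate 80–ethanol (1:1) and 5% glucose to 2 mg/ml. Tail-vein blood taken at 5, 15, 30 min, 1 and 2 h. At 4 h, cardiac puncture under isoflurane, then organs homogenised in 2% BSA. Cmax/Tmax observed; AUC0–t by trapezoidal rule; CL/F = dose/AUC0–t; mean ± SD.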

[2] = Short-term stability in mouse tissue homogenates; type: in vitro ADME
Procedure, shortened: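 Blank homogenate made by homogenising the whole organ in ice-cold 2% (w/v) BSA in water. Medium QC (100 ng/ml) prepared by diluting high-QC plasma into the homogenate. Held 5 h at room temperature (n = 4), then acetonitrile protein precipitation with internal standard and LC–MS/MS quantification. Peak-area ratios were read from a 1/x²-weighted calibration line.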

[3] = Stability in mouse plasma QC samples; type: in vitro ADME
Procedure, shortened: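 Pooled female mouse lithium–heparin plasma QCs at high (1,500 ng/ml) and low (6 ng/ml) levels, as 10 µl portions (n = 4). Three conditions: room temperature for 5 and 24 h; three freeze–thaw cycles (1 h thaw at room temperature, 1 day at −30°C); and 1.5 months at −30°C. Quantified by LC–MS/MS after acetonitrile precipitation.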

[4] = Stability of methanolic stock solutions; type: physicochemical; conditions: 1.5 months at −30°C, methanol
Procedure, shortened: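 Single-analyte stocks (0.5 mg/ml in methanol, made from 300–500 µg of weighed solid) stored 1.5 months at −30°C, then reanalysed by LC–MS/MS.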

[5] = female, FVB/NRj, mouse, plasma, po, 20 mg/kg

SMILES: O=C(O)C(c1cc(F)ccc1O)N1Cc2ccccc2C1=O (stereo not drawn) [PIA, (5‐fluoro‐2‐hydroxyphenyl)(1‐oxo‐1,3‐dihydro‐2H‐isoindol‐2‐yl)acetic acid]
- concentration at 4 h ([1]; female, FVB/NRj, mouse, brain, po, 20 mg/kg): 9.8 ng/g
- concentration at 4 h ([1]; female, FVB/NRj, mouse, kidney, po, 20 mg/kg): 30.8 ng/mL
- AUC(0-t) [1, 5]: 1870 ng·h/mL
- Cmax [1, 5]: 1520 ng/mL
- Tmax [1, 5]: 15 to 30 min
- half-life [1, 5]: 70.2 ± 12.6 min
- metabolite level compared with EAI045 (ratio) ([1]; pilot study, SIWC): ca. 5%
- metabolite level compared with EAI045 ([1]; pilot study, all matrices except SIWC): higher than 10%
- plasma concentration (chromatogram sample) ([1]; plasma sample from a single mouse, oral 20 mg/kg EAI045): 133 ng/mL
- time by which PIA was more abundant in plasma than the parent drug ([1]; plasma, oral 20 mg/kg EAI045, mice): ≤ 15 min
- absolute amount retrieved from SIWC ([1]; small intestine with contents, 4 h after oral 20 mg/kg EAI045, mice, data not shown): ~ 0.074 % of the EAI045 dose
- recovery at 5 h, 100 ng/ml ([2]; SIWC homogenate): 104 ± 3.4%
- recovery at 5 h, 100 ng/ml ([2]; brain homogenate): 99.7 ± 5.1%
- recovery at 5 h, 100 ng/ml ([2]; kidney homogenate): 99.4 ± 2.4%
- recovery at 5 h, 100 ng/ml ([2]; liver homogenate): 114 ± 10.9%
- recovery at 5 h, 100 ng/ml ([2]; lung homogenate): 107 ± 2%
- recovery at 5 h, 100 ng/ml ([2]; spleen homogenate): 107 ± 7.6%
- recovery at 1.5 months, 6 ng/ml [3]: 110 ± 9.6%
- recovery at 1.5 months, 1500 ng/ml [3]: 90.8 ± 2.4%
- recovery at 5 h, 6 ng/ml [3]: 93.3 ± 1.8%
- recovery at 5 h, 1500 ng/ml [3]: 102 ± 4.1%
- recovery at 24 h, 6 ng/ml [3]: 101 ± 8.3%
- recovery at 24 h, 1500 ng/ml [3]: 100 ± 6.2%
- recovery of methanolic stock solution [4]: 98.3%

Reference: paper PMC9786734 (Biomedical Chromatography, 2022)
